A selection: hits, their analogues and other compounds. The true share with any hit is near 2.1%.
APJ antagonist: antagonists of human APJ apelin receptor | CHO-K1 APJ beta-arrestin complementation, luminescence | inhibition, % at 20 µM | 330,000 tested, 0.32% active | AID 2521;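 active = inhibition above about 40% at 20 µM, limit read from the data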;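 also: cells challenged with 10 nM apelin-13 agonist together with compound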
EBI2 antag: EBI2 (human) antagonism | EBI2 beta-arrestin recruitment, luminescence, 7a,25-OHC stimulated | inhibition, % at 5 µM | 360,000 tested, 0.81% active | AID 651636; in the data active = inhibition above about 38%;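 also: enzyme fragment complementation signal reports receptor beta-arrestin coupling in cells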
Target sequence (P32249 whole entry, looked up, the tested form may be a part): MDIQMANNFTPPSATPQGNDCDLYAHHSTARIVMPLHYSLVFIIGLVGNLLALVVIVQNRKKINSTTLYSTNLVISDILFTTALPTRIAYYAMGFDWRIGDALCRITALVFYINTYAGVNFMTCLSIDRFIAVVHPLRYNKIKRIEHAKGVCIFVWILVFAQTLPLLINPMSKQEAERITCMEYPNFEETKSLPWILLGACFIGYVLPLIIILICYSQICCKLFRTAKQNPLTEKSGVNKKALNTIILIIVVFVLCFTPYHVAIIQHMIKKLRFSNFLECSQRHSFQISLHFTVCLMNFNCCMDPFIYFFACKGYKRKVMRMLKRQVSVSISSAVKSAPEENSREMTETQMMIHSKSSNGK
CXCR6 block: inhibitors of human CXCR6 receptor; 360,000 tested, 0.36% active; AID 602244; inhibition, % at 20 µM; CHO-K1 PathHunter CXCR6 beta-arrestin, luminescence; in the data active = inhibition above about 34%, passing the limit was not always enough;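 also: antagonist mode with CXCL16 agonist at 10 nM final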
Target sequence (O00574 whole entry, looked up): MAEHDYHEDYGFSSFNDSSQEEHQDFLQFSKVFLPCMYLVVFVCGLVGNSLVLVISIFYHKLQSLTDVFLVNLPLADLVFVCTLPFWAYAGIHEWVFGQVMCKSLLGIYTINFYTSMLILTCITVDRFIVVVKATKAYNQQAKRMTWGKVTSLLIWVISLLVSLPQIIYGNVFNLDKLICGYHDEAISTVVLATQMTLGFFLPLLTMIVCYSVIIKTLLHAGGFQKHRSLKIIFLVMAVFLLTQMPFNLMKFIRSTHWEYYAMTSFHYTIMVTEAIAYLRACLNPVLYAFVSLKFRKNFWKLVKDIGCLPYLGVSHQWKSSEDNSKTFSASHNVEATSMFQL
APJ ag: agonists of human APJ apelin receptor. 330,000 tested, 0.11% active. activation, % at 20 µM. P35414. AID 2520. CHO-K1 APJ PathHunter beta-arrestin, luminescence; 0% DMSO wells, 100% apelin;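 active = activation more than six SD over the plate average, tested at 20 µM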
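Material: engineered CHO-K1 APJ arrestin reporter cells; amount: 1000 CHO-K1 reporter cells seeded per well; incubation: compound stimulation 90 min at 25 °C, detection 60 min; signal: luminescent beta-gal fragment complementation, chemiluminescent substrate; read-out basis: APJ agonist activity; controls: DMSO-only wells as negative, 10 nM Apelin-13 as positive control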
CCR6 antag: CCR6 (human) receptor antagonism; P51684; CHO-K1 CCR6 PathHunter beta-arrestin, luminescence, CCL20-stimulated; inhibition, % at 20 µM; 340,000 tested, 0.49% active;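 active = compounds whose inhibition of the agonist-driven luminescence signal at 20 µM reaches about 50%, limit read from the data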;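 also: cells stimulated with CCL20 at 14 nM final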
HTR2A ag: activates the mouse 5-HT2A serotonin receptor; P35363; CHO-K1 mHTR2A beta-arrestin complementation, luminescence; percent of 30 µM serotonin response; activation, % at 7.6 µM; 360,000 tested, 0.66% active;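 active = activation above a run cutoff, the mean activation of all tested compounds plus 3 SD, cut at about 14% in these data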
OPRM1 ag: OPRM1 agonism in mouse HTR2A counterscreen; 2,300 tested, 5.3% active; U2OS OPRM1 beta-arrestin PathHunter, luminescence; DMSO 0%, DAMGO 9.3 µM 100%; shares compounds with HTR2A ag; activation, % at 9.3 µM;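 active = mean activation above the mean of DMSO-only wells plus 3 SD, cut at about 0.5% in these data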
m5-HT2A ag conf: mouse HTR2A agonism confirmed. shares compounds with HTR2A ag. CHO-K1 PathHunter beta-arrestin recruitment, luminescence; DMSO 0%, 30 µM serotonin 100%. activation, % at 7.6 µM. 2,300 tested, 19% active. AID 624381;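 active = mean activation across triplicates above the hit threshold derived in the original primary screen, cut at about 15% in these data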
Each line names hits and unclear results; the compound was inactive in the other large screens (follow-up assays come after a bar, where shown).

Cc1cc(C(F)(F)F)nn1CC(=O)N1CCCCC1C (centres undefined)	none
CCc1ccc2c(c1)C(=O)C(=O)N2CCS(=O)(=O)c1ccccc1	HTR2A ag 21 | OPRM1 ag inactive | m5-HT2A ag conf inactive
O=C(CN1CCN(C(=O)c2ccccc2)CC1)NC(=O)NCCC1=CCCCC1	HTR2A ag 20 | OPRM1 ag inactive | m5-HT2A ag conf inactive
CCOP(=O)(OCC)C(Nc1ccc(OC)cc1)c1ccco1 (centres undefined)	HTR2A ag 18.8 | OPRM1 ag inactive | m5-HT2A ag conf inactive
Cc1ccc2c(CN3CCN(c4ccc(Cl)c(Cl)c4)CC3)cc(=O)oc2c1	HTR2A ag 17.8 (no result: APJ antagonist, APJ ag, CCR6 antag) | OPRM1 ag inactive | m5-HT2A ag conf inactive
C=C(C)CSc1nc2ncccc2[nH]1	HTR2A ag 22 | OPRM1 ag inactive | m5-HT2A ag conf inactive
COc1ccccc1OCc1ccc(C(=O)c2ccccc2)cc1	none
O=S(=O)(Nc1ccc(-c2csc(-c3ccccc3)n2)cc1)c1ccccc1	HTR2A ag 17.9 | OPRM1 ag inactive | m5-HT2A ag conf inactive
Oc1cccc(NC(=S)Nc2ccccc2)c1	HTR2A ag 17.5 | OPRM1 ag inactive | m5-HT2A ag conf inactive
CC(=O)Nc1ccc(NC(=O)c2ccco2)cc1	none
O=C(NCCCN1CCN(c2cccc(Cl)c2)CC1)c1cccc(N2CCCC2=O)c1	HTR2A ag 17.4 | OPRM1 ag inactive | m5-HT2A ag conf inactive
O=C(COc1ccc([N+](=O)[O-])cc1)N1CCc2ccccc2C1	none
CC(CCc1ccccc1)NC(=O)CNC(=O)N1CC(=O)Nc2ccccc21 (centres undefined)	HTR2A ag 15 | OPRM1 ag inactive | m5-HT2A ag conf inactive
Cc1ccc2c(=O)n3c(nc2c1)C(Cc1ccc(O)cc1)NC(=O)c1ccc(Cl)cc1-3 (centres undefined)	none (no result: EBI2 antag, CXCR6 block, CCR6 antag, HTR2A ag)
CC(C(=O)O)C(=O)O	none
C[C@H](NC(=O)c1ncn(C)c1C(=O)N[C@@H](C)c1ccccc1)c1ccccc1	none
CC1(C)NC(=S)NC1=S	HTR2A ag 17.2 (no result: APJ antagonist, APJ ag) | OPRM1 ag inactive | m5-HT2A ag conf inactive
Cn1cccc1Cc1nnc(SCC(=O)N2CCCC2)n1CCc1ccccc1	none
Cc1cccc(C)c1OCc1cc(C(=O)N2CCCC2c2nonc2C)no1 (centres undefined)	HTR2A ag 14.4 | OPRM1 ag inactive | m5-HT2A ag conf inactive
O=C(O)CCC(=O)N1CCN(c2nc3ccccc3s2)CC1	HTR2A ag 45.0 | OPRM1 ag inactive | m5-HT2A ag conf inactive
CCN(CC)CCCNC(=O)c1cc2nc3c(c(C(F)(F)F)n2n1)CCc1ccccc1-3	none
CCOC(=O)c1c(C)[nH]c(C)c1C(=O)COC(=O)c1cccnc1OCC	none
CC(=O)Nc1ccc(SC[C@H](CC(C)C)N2CCN(CCc3ccccc3)CCC2=O)cc1	HTR2A ag 19.2 | OPRM1 ag inactive | m5-HT2A ag conf 17.0
CC(C)Sc1nc2ccc(Br)cc2[nH]1	none
CCc1ccc2c(c1)/C(=N/N(C)C(=S)NC)C(=O)N2	none
CC1/C(=N/O)CC(c2ccccc2)N(C)C1c1ccccc1 (centres undefined)	none
COc1ccc(NC(=O)N2CCCC2C(=O)NCc2ccc(F)cc2)cc1 (centres undefined)	none
CC(=O)/C(C(=N)N1CCN(c2cccc(Cl)c2)CC1)=C(\C)O	HTR2A ag 17.9 | OPRM1 ag inactive | m5-HT2A ag conf inactive
CCCCCCn1cc(CN2CC(N3CCCCC3)CS2(=O)=O)nn1 (centres undefined)	HTR2A ag 15.6 (no result: APJ antagonist, APJ ag, CCR6 antag) | OPRM1 ag inactive | m5-HT2A ag conf inactive
N#C/C(=C/c1ccc(-c2ccccc2)o1)c1nc(-c2cccs2)cs1	none (no result: APJ antagonist, APJ ag)
CCn1ccnc1CN(C)C(=O)C1CCC(=O)N(Cc2cccc(C(F)(F)F)c2)C1 (centres undefined)	HTR2A ag 15 | OPRM1 ag inactive | m5-HT2A ag conf inactive
COc1cc(/C=N/NS(=O)(=O)c2ccc(C)c([N+](=O)[O-])c2)ccc1O	none
Cc1cccn2c(=O)nc(SCC(=O)NCc3ccccc3)nc12	HTR2A ag 15.5 | OPRM1 ag inactive | m5-HT2A ag conf inactive
C[C@@]12C(C[C@H](O)[C@@]34C[C@@H](CCC13)[C@@H](CO)C4=O)[C@](C)(C(=O)O)CC[C@@H]2O (some centres undefined)	none (no result: APJ antagonist, APJ ag, CCR6 antag)
COc1ccc(-n2c(SCC(=O)Nc3cc(C(=O)O)ccc3C)nc3ccccc3c2=O)cc1Cl	HTR2A ag 17 | OPRM1 ag inactive | m5-HT2A ag conf inactive
Cc1cc(Cl)c(OCCCNCc2ccccc2)c(Br)c1	HTR2A ag 19.9 | OPRM1 ag inactive | m5-HT2A ag conf inactive
Cc1cc(Cl)ccc1NC(=O)CN(C)C1=NS(=O)(=O)c2ccccc21	HTR2A ag 15 | OPRM1 ag inactive | m5-HT2A ag conf inactive
Cc1ccccc1CC(=O)N1CCN(S(=O)(=O)c2ccc(Cl)s2)CC1	none
CCCCc1cc(=O)oc2cc(OC(C)C(=O)NCc3ccccn3)c(Cl)cc12 (centres undefined)	HTR2A ag 17 | OPRM1 ag inactive | m5-HT2A ag conf inactive
O=C(c1ccccc1)c1coc2c1C(=O)c1ccccc1C2=O	none
Cc1ccccc1NC(=O)Cn1cnc2c1c(=O)n(C)c(=O)n2C	none
COc1ccc(NC(=O)N(C)C[C@@H]2Oc3cc(Br)ccc3S(=O)(=O)N([C@H](C)CO)C[C@H]2C)cc1	none (no result: APJ antagonist, APJ ag, CCR6 antag)
COc1cc2c3nc4n(c(=O)c3n(CC(=O)N3CCCC3)c2cc1OC)CCS4	none (no result: APJ antagonist, APJ ag)
CC(=O)NCCn1c(SCC#N)nc2ccccc2c1=O	HTR2A ag 14.9 | OPRM1 ag inactive | m5-HT2A ag conf inactive
COc1cc(C(=O)OCC(=O)Nc2cc(C)on2)ccc1OCc1ccccc1Cl	none
CCCOc1cccc(-c2nnc(N)s2)c1	none
CCOC(=O)C(=O)/C(C#N)=C/Nc1ccc(F)cc1	none
CCCn1c(N2CCN(Cc3ccc(Cl)cc3)CC2)nc2ccccc21	HTR2A ag 22 | OPRM1 ag inactive | m5-HT2A ag conf inactive
Cc1ccccc1-n1c(=O)cc(N2CCN(C(=O)c3ccco3)CC2)[nH]c1=O	HTR2A ag 24 | OPRM1 ag inactive | m5-HT2A ag conf inactive
COc1cc(OC)c2c(C)cc(=O)oc2c1C(CCN1CCN(c2ccccc2)CC1)c1ccc2c(c1)OCO2 (centres undefined)	HTR2A ag 21 | OPRM1 ag inactive | m5-HT2A ag conf 72
COc1ccc(C(=O)Nc2ccc(-c3n[nH]c(=S)o3)cc2)cc1OC	none
O=S(=O)(NOCc1ccc(Cl)cc1)c1ccc(Cl)cc1	HTR2A ag 14.9 | OPRM1 ag inactive | m5-HT2A ag conf inactive
